Data set [1] can be described thus: Selectivity index, ratio of CC50 for human MT4 cells to EC50 for HIV2 ROD. The class given is toxicity, cell-based. As to conditions: read-out: Ratio CC50/EC50. A digest of the protocol:
(§1)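 HIV-1 IIIB and HIV-2 ROD tested in MT-4 cells by MTT. Serial fivefold dilutions of compound added to triplicate mock- and virus-infected wells. MT-4 cells at 6 × 10^5 cells/mL. Absorbance read at 540/690 nm; median OD of three wells used. CC50 is the concentration reducing mock-infected OD540 by 50%. […]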

Data set [2] in a line: Selectivity index, ratio of CC50 for human MT4 cells to EC50 for HIV1 3B. As to conditions: read-out: Ratio CC50/EC50. Type of data set: toxicity, cell-based. A digest of the protocol: as §1
Data set [3] in a line: Antiviral activity against HIV2 ROD infected in human MT4 cells assessed as protection against virus-induced cytopathic effect after 5 days MTT assay. The class given is functional, cell-based, Human immunodeficiency virus type 2 (ISOLATE ROD). As to conditions: Human immunodeficiency virus 2, MT4, 120 h. A digest of the protocol: (§2)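 HIV-1 strain IIIB and HIV-2 strain ROD in MT-4 cells, MTT-based. Test compounds in serial five-fold dilutions, in triplicate wells run alongside mock-infected cells, with untreated infected and mock controls. MT-4 cells resuspended at 6 × 10^5 cells/mL. Absorbance read at 540 and 690 nm, median OD of three wells. EC50 is the 50% effective concentration.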

The nature of data set [4]: Cytotoxicity against human MT4 cells assessed as decrease in cell viability after 5 days by MTT assay. The class given is toxicity, cell-based. A digest of the protocol: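 MT-4 cells in mock-infected wells of the anti-HIV MTT setup. Compounds in serial five-fold dilutions in triplicate, cells at 6 × 10^5 cells/mL. Absorbance at 540 and 690 nm, median OD of three wells. CC50 is the concentration that lowers OD540 of the mock-infected control by 50%.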
For orientation: Tetrazolium assays rely on reduction of a dye to a coloured formazan, in cell work by metabolically active cells.

Data set [5] deals with Human immunodeficiency virus 1. As to the kind of experiment: Antiviral activity against HIV1 3B infected in human MT4 cells assessed as protection against virus-induced cytopathic effect after 5 days MTT assay. The class given is functional, cell-based. The following applies: Human immunodeficiency virus 1, 3B, MT4, 120 h. A digest of the protocol: as §2
A general note: Damage to the host cells serves as the signal in cytopathic effect assays.

Data set [6] is described as follows: Cytotoxicity against human K562 cells assessed as decrease in cell proliferation after 72 hrs by XTT assay. The following applies: K562, 72 h.

pIC50: −log10 of the molar value. In brackets after ≈: the same amount, converted by molar mass. Bounds are passed on as bounds.

In the case of `Cc1cn([C@H]2C[C@H](N=[N+]=[N-])[C@@H](CO)O2)c(=O)[nH]c1=O` [ZIDOVUDINE], the selectivity ratio in data set [1] was above 26700; in data set [2] it was above 11600. Further, the EC50 in data set [3] was 0.00094 µg/mL (≈ 0.00352 µM); in data set [5] it was 0.0022 µg/mL (≈ 0.00823 µM). For the same compound, in data set [4], the CC50 at 120 h is above 25 µg/mL.
In the same order, the values of `O=C(COc1ccc2ccccc2c1)NNC(=S)NCc1ccccc1` are at most 1, at most 1, above 61.4 µg/mL, above 61.4 µg/mL and at least 61.4 µg/mL.
For `NS(=O)(=O)c1ccc(NC(=O)CSc2nnc(COc3ccc4ccccc4c3)n2Cc2ccccc2)cc1`, the selectivity ratio in data set [1] and in data set [2] was below 1 each time. Besides, the half-maximal effective concentration (EC50) in data set [3] and in data set [5] was above 94.4 µg/mL in each case. For the same compound, the CC50 at 120 h in data set [4] came to 94.5 µg/mL (≈ 169 µM).
On to `CCOC(=O)c1ccc(NC(=O)CSc2nnc(COc3ccc(NC(C)=O)cc3)n2Cc2ccccc2)cc1`, for which the selectivity ratio in data set [1] and in data set [2] was below 1 each time. In addition, the EC50 in data set [3] and in data set [5] was above 91.1 µg/mL each time. Besides, in data set [4], the cytotoxic concentration (CC50) at 120 h stood at 91.1 µg/mL (≈ 163 µM).
As for `Nc1ccn([C@H]2CC[C@@H](CO)O2)c(=O)n1` [ZALCITABINE], the selectivity ratio in data set [1] was above 108; in data set [2], above 127. Further, in data set [3], the EC50 came to 0.19 µg/mL (≈ 0.9 µM). Besides, the CC50 at 120 h in data set [4] was above 20 µg/mL.
With `Cc1ccc(C(C)C)c(OCc2nnc(SCC(=O)Nc3ccc([N+](=O)[O-])cc3)n2Cc2ccccc2)c1`, the selectivity ratio in data set [1] and in data set [2] was below 1 each time. For the same compound, the EC50 in data set [3] and in data set [5] was above 11.2 µg/mL each time. Besides, in data set [4], the CC50 at 120 h came out at 11.2 µg/mL (≈ 21 µM).
Take `CC(=O)Nc1ccc(OCc2nnc(SCC(=O)Nc3ccc([N+](=O)[O-])cc3)n2Cc2ccccc2)cc1`: the selectivity ratio in data set [1] and in data set [2] was below 1 each time. The EC50 in data set [3] and in data set [5] was above 105 µg/mL each time. Further, the CC50 at 120 h in data set [4] came out at 105 µg/mL (≈ 197 µM).
`CCOC(=O)c1ccc(NC(=O)CSc2nnc(COc3cc(C)ccc3C(C)C)n2Cc2ccccc2)cc1`: the selectivity ratio in data set [1] and in data set [2] was below 1 throughout. For the same compound, the EC50 in data set [3] and in data set [5] was above 19.8 µg/mL throughout. Besides, the CC50 at 120 h in data set [4] stood at 19.8 µg/mL (≈ 35.5 µM).
With `S=c1[nH]nc(COc2ccc3ccccc3c2)n1Cc1ccccc1`, the selectivity ratio in data set [1] and in data set [2] was at most 1 each time. Besides, the EC50 in data set [3] and in data set [5] was above 85.8 µg/mL each time. Further, in data set [4], the CC50 at 120 h was at least 85.8 µg/mL.
Turning to `Cc1ccc(NC(=O)c2ccc(CN3CCN(C)CC3)cc2)cc1Nc1nccc(-c2cccnc2)n1` [IMATINIB], in data set [6], the negative-log IC50 (pIC50) was 6.51.
As for `CC(=O)Nc1ccc(OCc2nnc(SCC(=O)Nc3ccc(S(N)(=O)=O)cc3)n2Cc2ccccc2)cc1`, the selectivity ratio in data set [1] and in data set [2] was 1 each time. The EC50 in data set [3] and in data set [5] was above 125 µg/mL throughout. For the same compound, the CC50 at 120 h in data set [4] is above 125 µg/mL.
Consider `CC(=O)Nc1ccc(OCc2n[nH]c(=S)n2Cc2ccccc2)cc1`, for which the selectivity ratio in data set [1] and in data set [2] was below 1 each time. The EC50 in data set [3] and in data set [5] was above 79 µg/mL in each case. Also, the CC50 at 120 h in data set [4] amounted to 79 µg/mL (≈ 223 µM).
For the compound `Cc1ccc(C(C)C)c(OCc2nnc(SCC(=O)Nc3ccc(Br)cc3)n2Cc2ccccc2)c1`, the selectivity ratio in data set [1] and in data set [2] was below 1 in each case. Also, the concentration giving a half-maximal response (EC50) in data set [3] and in data set [5] was above 66.7 µg/mL each time. In data set [4], the CC50 at 120 h was determined as 66.7 µg/mL (≈ 118 µM).
Take `Cc1ccnc2c1NC(=O)c1cccnc1N2C1CC1` [NEVIRAPINE]: the selectivity ratio is below 1 in data set [1] and above 80 in data set [2]. Moreover, in data set [3], the EC50 was above 4 µg/mL. For the same compound, in data set [4], the 50% cytotoxic concentration (CC50) at 120 h is above 4 µg/mL.
For the compound `CC(=O)Nc1ccc(OCC(=O)NNC(=S)NCc2ccccc2)cc1`, the selectivity ratio in data set [1] and in data set [2] was below 1 in each case. The EC50 in data set [3] and in data set [5] was above 83.5 µg/mL in each case. The CC50 at 120 h in data set [4] was determined as 83.5 µg/mL (≈ 224 µM).
Regarding `CC(=O)Nc1ccc(OCc2nnc(SCC(=O)Nc3ccc(Cl)cc3)n2Cc2ccccc2)cc1`, the selectivity ratio in data set [1] and in data set [2] was below 1 throughout. Moreover, the EC50 in data set [3] and in data set [5] was above 14 µg/mL each time. The CC50 at 120 h in data set [4] stood at 14 µg/mL (≈ 26.8 µM).
Turning to `O=C(CSc1nnc(COc2ccc3ccccc3c2)n1Cc1ccccc1)Nc1ccc(Cl)cc1`, the selectivity ratio in data set [1] and in data set [2] was at most 1 throughout. Further, the EC50 in data set [3] and in data set [5] was above 4.93 µg/mL in each case. The cytotoxic concentration (CC50) at 120 h in data set [4] was at least 4.93 µg/mL.
Take `O=C(CSc1nnc(COc2ccc3ccccc3c2)n1Cc1ccccc1)Nc1ccc(Br)cc1`: the selectivity ratio in data set [1] and in data set [2] was below 1 each time. Further, the EC50 in data set [3] and in data set [5] was above 58 µg/mL each time. The CC50 at 120 h in data set [4] came to 58 µg/mL (≈ 104 µM).
Turning to `Cc1ccc(C(C)C)c(OCc2n[nH]c(=S)n2Cc2ccccc2)c1`, the selectivity ratio in data set [1] and in data set [2] was below 1 each time. For the same compound, the EC50 in data set [3] and in data set [5] was above 13.1 µg/mL in each case. Also, the CC50 at 120 h in data set [4] is 13.1 µg/mL (≈ 37 µM).
Take `O=C(CSc1nnc(COc2ccc3ccccc3c2)n1Cc1ccccc1)Nc1ccc([N+](=O)[O-])cc1`: the selectivity ratio in data set [1] and in data set [2] was at most 1 throughout. The concentration for a half-maximal effect (EC50) in data set [3] and in data set [5] was above 116 µg/mL each time. Moreover, the CC50 at 120 h in data set [4] was at least 116 µg/mL.
Consider `O=c1[nH]cnc2c1ncn2[C@H]1CC[C@@H](CO)O1` [DIDANOSINE], for which the selectivity ratio is above 13 in data set [1] and above 24 in data set [2]. The EC50 in data set [3] was 3.78 µg/mL (≈ 16 µM); in data set [5], 2.09 µg/mL (≈ 8.85 µM). The CC50 at 120 h in data set [4] is above 50 µg/mL.
In the same order, the values of `CCOC(=O)c1ccc(NC(=O)CSc2nnc(COc3ccc4ccccc4c3)n2Cc2ccccc2)cc1` are at most 1, at most 1, above 90.7 µg/mL, above 90.7 µg/mL and at least 90.7 µg/mL.
As to `Cc1ccc(C(C)C)c(OCC(=O)NNC(=S)NCc2ccccc2)c1`, the selectivity ratio in data set [1] and in data set [2] was below 1 each time. Moreover, the half-maximal effective concentration (EC50) in data set [3] and in data set [5] was above 12.6 µg/mL each time. In addition, the CC50 at 120 h in data set [4] stood at 12.6 µg/mL (≈ 34 µM).

The term EC50 denotes the concentration giving half of the maximal effect. A word on the CC50: it is the concentration at which the toxic effect on the cells reaches its halfway point. The term pIC50 denotes the negative decadic logarithm of the IC50, by convention in mol/L.
